These results are taken from ChEMBL document CHEMBL1145112, “Pyrazolo[4,3-e]-1,2,4-triazolo[1,5-c]pyrimidine derivatives as adenosine receptor antagonists. Influence of the N5 substituent on the affinity at the human A 3 and A 2B adenosine receptor subtypes: a molecular modeling investigation” (J Med Chem, 2003).

Test [1] addresses Adenosine receptors; A1 & A2b (Homo sapiens) (UniProt P30542+P29275). The experiment in a line: Relative inhibitory activity against adenosine A1 and A2B receptors. It is filed as protein assay.
The target of test [2] is Adenosine receptors; A2b & A3 (Homo sapiens) (UniProt P29275+P0DMS8). As to the kind of experiment: Relative inhibitory activity against adenosine A3 receptors and A2B receptors. It is filed as protein assay.
Test [3] has as its target T1, Adenosine receptor A2b (Homo sapiens, UniProt P29275).
T1 sequence (P29275 whole entry): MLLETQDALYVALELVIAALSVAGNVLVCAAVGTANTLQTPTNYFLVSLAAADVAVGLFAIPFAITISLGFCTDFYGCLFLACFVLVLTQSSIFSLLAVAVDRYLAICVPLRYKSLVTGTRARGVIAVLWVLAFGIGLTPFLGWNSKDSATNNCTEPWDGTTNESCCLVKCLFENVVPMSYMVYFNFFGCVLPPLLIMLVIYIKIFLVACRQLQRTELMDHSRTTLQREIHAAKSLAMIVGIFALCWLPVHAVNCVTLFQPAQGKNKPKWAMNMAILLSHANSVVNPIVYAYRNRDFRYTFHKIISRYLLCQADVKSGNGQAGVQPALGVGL
The experiment in a line: Inhibitory activity against NECA stimulated cAMP accumulation in CHO cells expressing human adenosine A2B receptor. It is filed as functional, cell-based. A digest of the protocol: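 Transfected CHO cells (1 × 10^6/assay) in pH 7.4 saline/HEPES/glucose medium with 2 IU/mL adenosine deaminase and Ro 20-1724 (phosphodiesterase inhibitor), preincubated 10 min at 37 °C. Antagonism of 100 nM NECA-stimulated cAMP was measured. Reaction stopped with cold 6% TCA, then ether extraction. cAMP was quantified by competitive binding with [3H]-cAMP and beef adrenal binding protein (150 min, 4 °C), with charcoal separation and scintillation counting.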
Background: Cyclic AMP is a second messenger, typically raised through Gs and lowered through Gi signalling.

For test [4], the target named is T2, Adenosine receptor A1 (Homo sapiens, UniProt P30542).
T2 sequence (P30542 whole entry): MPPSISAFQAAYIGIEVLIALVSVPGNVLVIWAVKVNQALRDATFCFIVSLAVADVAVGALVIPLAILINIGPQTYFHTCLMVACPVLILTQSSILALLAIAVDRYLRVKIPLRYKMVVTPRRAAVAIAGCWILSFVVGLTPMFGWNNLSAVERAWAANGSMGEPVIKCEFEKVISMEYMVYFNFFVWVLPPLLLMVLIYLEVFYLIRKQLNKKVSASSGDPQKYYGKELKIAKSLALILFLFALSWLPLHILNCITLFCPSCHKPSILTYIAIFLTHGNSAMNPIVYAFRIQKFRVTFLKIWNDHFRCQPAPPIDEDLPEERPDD
The experiment in a line: Displacement of [3H]DPCPX from human Adenosine A1 receptor expressed in CHO cells. It is filed as cell-based. A digest of the protocol:
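Membranes from the transfected cells in 50 mM Tris-HCl, pH 7.4, incubated 120 min at 25 °C with 1 nM [3H]-DPCPX (50 μg protein/assay) and at least six to eight test concentrations. Nonspecific binding was set with 10 μM CHA. Bound and free ligand were separated by GF/B filtration, then scintillation counted. n = 3–6, mean ± SEM.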

The target in test [5] is T3, Adenosine receptor A3 (Homo sapiens, UniProt P0DMS8).
T3 sequence (P0DMS8 whole entry): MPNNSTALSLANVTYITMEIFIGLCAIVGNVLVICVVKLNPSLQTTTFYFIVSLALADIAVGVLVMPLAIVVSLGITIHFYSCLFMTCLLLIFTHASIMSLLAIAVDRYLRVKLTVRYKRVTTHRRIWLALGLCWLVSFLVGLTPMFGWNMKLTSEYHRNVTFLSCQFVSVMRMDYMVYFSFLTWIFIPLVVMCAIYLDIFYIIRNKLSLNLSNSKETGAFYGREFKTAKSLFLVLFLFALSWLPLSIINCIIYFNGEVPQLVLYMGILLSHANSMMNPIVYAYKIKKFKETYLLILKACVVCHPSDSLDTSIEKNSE
The experiment in a line: Displacement of [3H]MRE3008-F20 from human A3 receptors expressed in HEK293 cells. It is filed as cell-based. A digest of the protocol: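 Duplicate competition tubes: 1 nM [3H]-MRE3008-F20 in 50 mM Tris-HCl, 10 mM MgCl2, pH 7.4, membranes (50 μg protein/assay) and at least six to eight ligand concentrations, incubated 120 min at 4 °C. Nonspecific binding was set with 1 μM unlabeled MRE3008-F20. Bound radioactivity was collected on GF/B filters and counted.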

The target in test [6] is T1, Adenosine receptor A2b. The experiment in a line: Displacement of [3H]DPCPX from human adenosine A2B receptor expressed in HEK293 cells. It is filed as cell-based. In a few lines: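 Competition run 60 min at 25 °C in 50 mM Tris-HCl, 10 mM MgCl2, 1 mM EDTA, 0.1 mM […], pH 7.4, with 2 IU/mL adenosine deaminase. Assays held 40 nM [3H]-DPCPX, membranes (20 μg protein/assay) and at least six to eight compound concentrations. Nonspecific binding was set with 100 μM NECA. Filtered on GF/B and counted. n = 3–6, mean ± SEM.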

Test [7] has as its target Adenosine receptor A2a (Homo sapiens, UniProt P29274). As to the kind of experiment: Displacement of [3H]ZM-241385 from human adenosine A2A receptors expressed in HEK293 cells. It is filed as cell-based. Background: In a radioligand displacement assay an active substance lowers the binding of a labelled ligand.

One may read the IC50 as the concentration that gives 50% inhibition. A higher IC50 goes with weaker potency in that assay. One may read the Ki as the dissociation constant of the complex between target and ligand, obtained from inhibition or displacement.

Adenosine receptor A2a, sequence (P29274 whole entry): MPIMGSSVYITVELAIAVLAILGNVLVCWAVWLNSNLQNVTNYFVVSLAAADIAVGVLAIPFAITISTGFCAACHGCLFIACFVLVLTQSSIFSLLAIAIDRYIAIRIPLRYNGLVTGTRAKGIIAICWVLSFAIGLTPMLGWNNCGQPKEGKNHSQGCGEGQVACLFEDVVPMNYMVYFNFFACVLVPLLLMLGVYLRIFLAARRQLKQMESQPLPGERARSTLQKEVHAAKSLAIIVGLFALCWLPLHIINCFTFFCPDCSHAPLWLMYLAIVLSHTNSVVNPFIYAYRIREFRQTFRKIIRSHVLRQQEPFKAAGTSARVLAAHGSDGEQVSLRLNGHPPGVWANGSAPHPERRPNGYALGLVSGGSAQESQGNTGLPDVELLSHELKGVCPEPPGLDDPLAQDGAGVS

As for `Cn1cc2c(nc(NC(=O)Nc3ccccc3)n3nc(-c4ccco4)nc23)n1`, the Ratio in test [1] was found to be 2.67; in test [2], 0.0007.

For the compound `O=C(Cc1cccc2ccccc12)Nc1nc2nn(CCCc3ccccc3)cc2c2nc(-c3ccco3)nn12`, the IC50 in test [3] was 110 nM. In addition, the inhibitory constant (Ki) in test [4] came to 1100 nM; in test [5] it was 300 nM; in test [6] it was 20 nM; in test [7] it was 800 nM. Moreover, the results for the Ratio in test [1] and in test [2] were 55 and 15, respectively.

In test [3], `O=C(COc1ccccc1)Nc1nc2nn(CCCc3ccccc3)cc2c2nc(-c3ccco3)nn12` had an IC50 of 140 nM. The Ki in test [4] was found to be 50 nM; in test [5], 40 nM; in test [6] it was 25 nM; in test [7] it was 45 nM. The Ratio in test [1] stood at 2; in test [2] it was 1.6.

`CC(C)CCn1cc2c(nc(NC(=O)Cc3ccccc3)n3nc(-c4ccco4)nc23)n1` gave an IC50 in test [3] of 190 nM. The Ki is 200 nM in test [4], 31 nM in test [6] and 57 nM in test [7]. The Ratio in test [1] was determined as 6.4; in test [2] it was 2.6.

In test [3], `CC(C)CCn1cc2c(nc(NC(=O)Cc3cccc4ccccc34)n3nc(-c4ccco4)nc23)n1` had an IC50 of 170 nM. Besides, the Ki in test [4] stood at 142 nM; in test [5], 215 nM; in test [6], 28 nM; in test [7], 42 nM. Further, the values for the Ratio in test [1] and in test [2] were 5.07 and 7.7, respectively.

Turning to `O=C(COc1ccccc1)Nc1nc2nn(CCc3ccccc3)cc2c2nc(-c3ccco3)nn12`, in test [3], the IC50 came to 130 nM. For the same compound, the Ki was 20 nM in test [4], 300 nM in test [5], 22 nM in test [6] and 40 nM in test [7]. Also, the Ratio in test [1] was found to be 0.9; in test [2] it was 13.6.

Turning to `Cn1cc2c(nc(NC(=O)Cc3ccccc3)n3nc(-c4ccco4)nc23)n1`, the figures for the Ratio in test [1] and in test [2] were 4.2 and 0.05, respectively.

`O=C(Cc1cccc2ccccc12)Nc1nc2nn(CCc3ccccc3)cc2c2nc(-c3ccco3)nn12` gave an IC50 in test [3] of 180 nM. The inhibitory constant (Ki) in test [4] came out at 90 nM; in test [5] it was 120 nM; in test [6] it was 30 nM; in test [7] it was 55 nM. The values for the Ratio in test [1] and in test [2] were 3 and 4, respectively.

Consider `Nc1nc2nn(CCc3ccccc3)cc2c2nc(-c3ccco3)nn12`, for which the Ratio in test [1] was determined as 0.2.

`CC(C)CCn1cc2c(nc(NC(=O)COc3ccccc3)n3nc(-c4ccco4)nc23)n1`: half-maximal inhibition in test [3] (IC50) was put at 150 nM. The Ki in test [4] was determined as 55 nM; in test [5] it was 50 nM; in test [6], 25 nM; in test [7], 38 nM. Besides, the Ratio in test [1] turned out to be 2.2; in test [2] it was 2.

As for `O=C(Cc1ccccc1)Nc1nc2nn(CCCc3ccccc3)cc2c2nc(-c3ccco3)nn12`, the IC50 in test [3] was determined as 250 nM. For the same compound, the results for the Ki in test [4], in test [6] and in test [7] were 75 nM, 40 nM and 60 nM, respectively. Further, the Ratio in test [1] came to 1.9; in test [2] it was 3.

In test [3], `O=C(Cc1ccccc1)Nc1nc2nn(CCc3ccccc3)cc2c2nc(-c3ccco3)nn12` came in with an IC50 of 210 nM. Moreover, the Ki in test [4] was found to be 120 nM; in test [5], 45 nM; in test [6], 35 nM; in test [7] it was 60 nM. Moreover, the Ratio in test [1] was found to be 3.4; in test [2] it was 1.3.
